# Compounds with a hit are over-represented: about 3.3% of the library has one in this group of screens.
# Myeloid diff 2 = promotes myeloid progenitor differentiation; calls only at 10 µM; AID 624256; 360,000 tested, 1% active; ER-HoxA9 myeloid progenitors, lysozyme-GFP differentiation, flow cytometry;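 active = normalized GFP-positive differentiation at or above the plate's own cutoff, the solvent-only control mean plus 3 SD; inconclusive = no clear call, values can overlap the other calls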;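 note: cells exposed to compound for four days before flow analysis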
# ATG4B inh = ATG4B (human) cysteine protease inhibition. inhibition, % at 8.33 µM. ATG4B cleavage of LC3-PLA2, NBD-HPC fluorescence, 1 h. 340,000 tested, 0.51% active. Q9Y4P1. AID 504462; in the data active = inhibition above about 40%
# Arr AP2 block = inhibitors of human beta-arrestin and AP2 interaction | AID 504490 | FITC-arrestin peptide / GST-AP2 beads, flow cytometry; AP2 beta2 appendage carries R879A mutation | inhibition, % at 10 µM | 340,000 tested, 0.31% active;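 active = inhibition above a set limit, near 3 SD of compounds lacking own fluorescence, cut at about 54% in these data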;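 note: plate controls were DMSO wells for no effect and 5 µM unlabelled arrestin peptide for full effect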
#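 Test system: GST-tagged AP2 beta2-adaptin appendage (R879A) on 4 µm glutathione beads; also added: fluorescein-tagged arrestin peptide at 50 nM final; timing: 12 min plus 1 h, RT; signal: flow cytometry, FL1 (488/535 nm); read-out: percent drop in bead-associated FITC signal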
# NRP1-CendR mod = alters CendR peptide binding to human NRP-1. inhibition, % at 25 µM. FAM-RPARPAR peptide binding to NRP-1, fluorescence polarization. O14786. 360,000 tested, 0.85% active;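 active = inhibition or corrected inhibition above about 18%, plus a signal ratio from 0.5 to 1.5, limit read from the data, passing the limit was not always enough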
# Granule exo inh = blocks lytic granule exocytosis; TALL-104 LAMP-1 surface exposure, flow cytometry; cells stimulated with thapsigargin and PMA; 360,000 tested, 0.66% active; AID 651702; inhibition, % at 10 µM;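 active = inhibition above about 55%, limit read from the data; inconclusive = no clear call, values can overlap the other calls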
# ABCB6 inh MLPCN = human ABCB6 transporter inhibition | 360,000 tested, 0.19% active | Q9NP58 | fluorescence ratio to DMSO, % at 10 µM | AID 602162 | K562-ABCB6 porphyrin accumulation, flow cytometry, 1 h; stronger effect = lower value;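 active = fluorescence ratio to DMSO below 75%, the collection mean minus 3 SD; inconclusive = too few cells collected in the well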;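 note: signal is porphyrin accumulated inside mitochondria; 100% equals median channel fluorescence of DMSO control wells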
# Target sequence (Q9NP58 whole entry, looked up): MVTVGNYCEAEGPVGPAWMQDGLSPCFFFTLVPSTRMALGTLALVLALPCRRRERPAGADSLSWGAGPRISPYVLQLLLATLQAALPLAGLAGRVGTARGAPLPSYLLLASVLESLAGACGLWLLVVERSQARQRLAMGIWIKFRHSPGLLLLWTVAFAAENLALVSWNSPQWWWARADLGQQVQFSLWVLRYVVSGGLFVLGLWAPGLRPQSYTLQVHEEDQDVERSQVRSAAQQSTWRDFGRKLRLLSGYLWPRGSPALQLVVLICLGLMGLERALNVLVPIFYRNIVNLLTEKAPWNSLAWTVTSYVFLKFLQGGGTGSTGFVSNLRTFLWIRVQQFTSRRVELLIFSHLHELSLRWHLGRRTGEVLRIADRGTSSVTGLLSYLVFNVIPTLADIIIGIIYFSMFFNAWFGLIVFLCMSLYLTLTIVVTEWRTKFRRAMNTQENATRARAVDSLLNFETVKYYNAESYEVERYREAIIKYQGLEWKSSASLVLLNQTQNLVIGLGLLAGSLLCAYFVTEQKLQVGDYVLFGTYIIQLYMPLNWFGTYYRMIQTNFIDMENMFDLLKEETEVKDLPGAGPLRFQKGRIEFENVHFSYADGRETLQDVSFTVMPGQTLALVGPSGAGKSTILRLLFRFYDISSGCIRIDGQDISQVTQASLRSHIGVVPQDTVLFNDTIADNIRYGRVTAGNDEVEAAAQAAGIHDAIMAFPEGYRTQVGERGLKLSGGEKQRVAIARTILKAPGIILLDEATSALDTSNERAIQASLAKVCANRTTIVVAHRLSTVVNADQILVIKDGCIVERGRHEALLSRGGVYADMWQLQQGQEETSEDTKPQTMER
# Myeloid diff CP1 = promotes myeloid progenitor differentiation | shares compounds with Myeloid diff 2 | AID 651706 | 2,300 tested, 2% active | calls only | ER-HoxA9 myeloid progenitors, GFP/Mac1 double-positive flow;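 active = share of green or green-and-red cells above 9 and 9% in run 1 or 4 and 3% in run 2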
# GFP autofluor = compound fluorescence in myeloid differentiation counter-screen; shares compounds with Myeloid diff 2; ER-HoxA9 myeloid progenitors, no estrogen, GFP autofluorescence flow cytometry; vehicle wells 0%, positive control 100%; fluorescence response, % (test concentration not listed); 2,300 tested, 7.4% active; AID 651707;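 active = over 5% cells positive for green fluorescent reporter, or over 2% positive for both it and APC stain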;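 note: range taken on the double positive population between DMSO and positive control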
# Exocytosis CP01 = blocks lytic granule exocytosis; shares compounds with Granule exo inh; TALL-104 cells, LAMP-1 externalization, flow cytometry; stimulated with PMA plus thapsigargin; inhibition, % at 10 µM; 1,500 tested, 11% active; in the data active = inhibition above about 60%;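 note: 0% = stimulated vehicle wells and 100% = unstimulated wells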
# * hit, by the source's call; i = inactive; u = inconclusive; x = not tested or not shown; + = active, no number.
SMILES,Myeloid diff 2,ATG4B inh,Arr AP2 block,NRP1-CendR mod,Granule exo inh,ABCB6 inh MLPCN,Exocytosis CP01,others
COC(=O)c1ccc(NC(=O)c2cc(-c3ccncc3)nc3ccccc23)cc1,i,-29,-2,-13,1,108,x,
COc1ccc(-n2c(C)cc(/C=C3\SC(=S)N(Cc4ccco4)C3=O)c2C)cc1,+,-6,-4,-151,-3,125,x,Myeloid diff CP1=+;GFP autofluor=3
Oc1ccccc1C1CC(c2cccs2)=NC(c2cccc(Br)c2)N1 (centres undefined),i,-1,2,-12,69*,102,-15,
O=C(COc1ccc(Br)cc1CNCCc1ccccc1)NCc1ccccc1,i,-7,4,15,67*,85,-2,
CN(C(=O)c1cc(COc2ccc(F)cc2Cl)on1)C1CCCc2ccccc21 (centres undefined),i,21,7,5,57*,103,2,
CCc1ccc(C(=O)CN2C(=O)C(C)N(c3ccc(C)cc3)C2=O)cc1 (centres undefined),i,-11,4,14,-2,88,x,
CCC(C)N(C(=O)Cn1nnc2ccccc21)C(C(=O)NCc1ccco1)c1cccc(OC)c1 (centres undefined),i,-8,7,4,-1,103,x,Myeloid diff CP1=i;GFP autofluor=0
Cc1cccc(C)c1NC(=O)C1(C)CCC(=O)N1C1CC1 (centres undefined),i,x,x,13,-2,93,x,
Cc1ccccc1CN1CCc2cc([N+](=O)[O-])ccc21,u,-9,-2,6,115*,99,-1,
Cc1cc(C(=O)Nc2ccc(Nc3ccccc3)cc2)ccc1[N+](=O)[O-],i,-5,14,13,64*,100,-3,
O=C(CSc1ccc(-c2cccnc2)nn1)Nc1ccc(Br)cc1,i,-8,46,4,-1,99,x,Myeloid diff CP1=i;GFP autofluor=0
CCCc1nnc(NC(=O)CCC(=O)N2CCN(c3ccccc3)CC2)s1,i,-11,-17,-2,-12,97,x,Myeloid diff CP1=i;GFP autofluor=0
COc1ccc(NC(=O)N2CCN(CCC#N)CC2)cc1,i,-7,20,-12,0,97,x,Myeloid diff CP1=i;GFP autofluor=0
CN1/C(=C/C(=S)NC(=O)C2CCC2)C(C)(C)c2ccccc21,i,6,-10,-25,-1,236,x,Myeloid diff CP1=i;GFP autofluor=3
COc1ccc(Cn2nnnc2C(c2cccs2)N2CCN(c3ccccc3)CC2)cc1 (centres undefined),i,-8,15,-4,-5,98,x,
Cc1cc(NC(=O)COC(=O)C2CC(=O)N(c3ccccc3Cl)C2)no1 (centres undefined),i,-2,5,13,-20,98,x,
C[C@@]12C(=O)N(c3cccc(Cl)c3)C(=O)N1[C@H](c1ccc(Cl)cc1)[C@@H]1C(=O)N(C3CCCCC3)C(=O)[C@@H]12,+,-10,7,-35,-5,97,x,Myeloid diff CP1=i;GFP autofluor=1
O=C(COC(=O)[C@H](Cc1c[nH]c2ccccc12)NC(=O)c1ccc(Cl)cc1)Nc1ccc2c(c1)OCO2,i,-12,3,-6,69*,96,78*,
CN1CCCN(c2ccc([N+](=O)[O-])cc2)CC1,i,-8,-10,13,1,100,x,
N#Cc1c(NC(=O)c2ccc(Br)o2)n(-c2ccccc2)c2nc3ccccc3nc12,+,13,-8,-71,72*,123,97*,Myeloid diff CP1=i;GFP autofluor=0
FC(F)(F)c1ccc(-n2ccnc2)nc1,+,-3,-9,6,-3,100,x,Myeloid diff CP1=i;GFP autofluor=0
COc1ccc(-c2cc3ccccc3n2CC(O)CN2CCC(C)CC2)cc1 (centres undefined),i,2,0,-2,1,94,x,Myeloid diff CP1=i;GFP autofluor=0
O=c1[nH]c(C2CCN(S(=O)(=O)c3cccc([N+](=O)[O-])c3)CC2)nc2c1nnn2Cc1ccccc1,i,-13,1,3,3,95,x,
CCN(CC)CCOC(=O)c1ccc(N/C=C(/C#N)c2nc(-c3ccc(OC)cc3)cs2)cc1,i,-21,4,-32,64*,437,66*,Myeloid diff CP1=i;GFP autofluor=1
